The target of assay [1] is T1, Kinesin-like protein KIF11 (Homo sapiens, UniProt P52732).
T1 sequence (P52732 whole entry): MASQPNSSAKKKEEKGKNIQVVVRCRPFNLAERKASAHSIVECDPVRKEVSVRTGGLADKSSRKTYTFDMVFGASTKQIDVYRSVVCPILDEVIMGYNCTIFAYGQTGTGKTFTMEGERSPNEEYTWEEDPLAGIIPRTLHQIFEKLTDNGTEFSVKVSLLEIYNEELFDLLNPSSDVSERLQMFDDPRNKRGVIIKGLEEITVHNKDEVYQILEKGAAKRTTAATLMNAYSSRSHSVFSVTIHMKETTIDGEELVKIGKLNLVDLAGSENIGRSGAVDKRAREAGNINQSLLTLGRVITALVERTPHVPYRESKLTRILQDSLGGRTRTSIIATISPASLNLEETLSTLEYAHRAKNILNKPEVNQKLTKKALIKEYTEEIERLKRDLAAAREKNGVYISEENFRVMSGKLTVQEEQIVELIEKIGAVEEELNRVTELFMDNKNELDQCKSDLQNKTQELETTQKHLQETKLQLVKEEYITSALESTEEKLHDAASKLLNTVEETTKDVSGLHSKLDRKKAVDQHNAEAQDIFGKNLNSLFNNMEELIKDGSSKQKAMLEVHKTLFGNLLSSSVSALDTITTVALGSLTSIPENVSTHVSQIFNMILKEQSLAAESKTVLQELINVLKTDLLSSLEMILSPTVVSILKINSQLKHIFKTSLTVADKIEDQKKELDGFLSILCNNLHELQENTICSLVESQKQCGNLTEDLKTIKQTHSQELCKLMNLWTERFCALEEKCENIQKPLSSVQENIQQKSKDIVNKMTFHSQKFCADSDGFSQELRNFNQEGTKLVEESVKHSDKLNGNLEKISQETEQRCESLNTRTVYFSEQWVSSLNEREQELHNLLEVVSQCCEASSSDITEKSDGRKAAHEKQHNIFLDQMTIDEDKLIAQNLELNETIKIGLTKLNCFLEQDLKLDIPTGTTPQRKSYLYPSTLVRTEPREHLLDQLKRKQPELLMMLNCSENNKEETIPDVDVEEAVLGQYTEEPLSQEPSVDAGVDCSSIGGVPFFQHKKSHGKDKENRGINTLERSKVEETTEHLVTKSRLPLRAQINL
The assay is described as follows: Inhibition of Eg5 by ATPase assay. The format is functional. The gist of the method:
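Eg5 motor-domain protein ATPase activity read with a Kinase-Glo luminescent ATP kit. IC50 taken from dose–response curves of triplicate data points. Values are means ± SD of three independent experiments.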

The subject of assay [2] is A2780. The assay is described as follows: Antiproliferative activity against human A2780 cells. The format is functional, cell-based. The gist of the method:
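A2780 ovarian carcinoma cells were exposed to compound for 72 h. IC50 derived from dose–response curves of triplicate data points, reported as the mean ± SD of three independent experiments.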

The subject of assay [3] is A2780. Briefly: Cell cycle arrest in A2780 cells by accumulation at G1 phase at 0.1 uM. The assay is classed as functional, Homo sapiens. An outline of the steps:
(§1)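 A2780 cells were treated for 17 h at 0.257 or 0.328 µM, with nocodazole 0.1 µM as positive control and DMSO 0.08% as negative control. Cell-cycle profile (% G1, S, G2+M) and mitotic index (% cells in M phase) were quantified by flow cytometry.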

Assay [4] concerns A2780. Briefly: Cell cycle arrest in A2780 cells by accumulation at S phase at 0.1 uM. The assay is classed as functional, Homo sapiens. An outline of the steps:
as §1

Assay [5] has as its system A2780. The assay is described as follows: Cell cycle arrest in A2780 cells by accumulation at G2/M phase at 0.1 uM. The format is functional, Homo sapiens. An outline of the steps: as §1
Assay [6] has as its system A2780. Briefly: Mitotic index in A2780 cells at M phase at 0.1 uM. The assay is classed as functional, Homo sapiens. An outline of the steps:
as §1

Bounds are passed on as bounds.

As usually defined, the IC50 is the concentration that inhibits the measured activity by half. A low value points to greater potency. For `CN(C)C(=O)N1Cc2cc(Br)ccc2C(c2cccc(O)c2)C1` (stereo unspecified), the IC50 is 808 nM in assay [1] and 879 nM in the assay on A2780 [2].

`Cc1ccc2c(c1C)CN(CCCCN(C)C)CC2c1ccccc1` (stereo unspecified): the IC50 was found to be 5360 nM in assay [1] and 1860 nM with A2780 [2]. As for `COc1cccc2c1CN(C(=O)N(C)C)CC2c1cccc(O)c1` (stereo unspecified), the IC50 in assay [1] amounted to 1780 nM; with A2780 [2], 332 nM. As for `Cc1ccc2c(c1C)CN(C(=O)N(C)C)CC2c1cccc(O)c1` (stereo unspecified), the half-inhibitory concentration (IC50) in assay [1] amounted to 306 nM; with A2780 [2], 376 nM.

For the molecule `CN(C)C(=O)N1Cc2cc(Cl)ccc2C(c2cccc(O)c2)C1` (stereo unspecified), the figures for the 50% inhibitory concentration (IC50) (in assay [1]; in the assay with A2780 [2]) were 2490 nM and 1190 nM, respectively.

`Cc1ccc2c(c1C)CN(C(=O)N(C)C)CC2c1cccc(C(F)(F)F)c1` (stereo unspecified) registered a 50% inhibitory concentration (IC50) in assay [1] of 13200 nM. In the case of `Cc1ccc2c(c1C)CN(CCCCN)CC2c1ccccc1` (stereo unspecified), the IC50 is 4650 nM in assay [1] and 2370 nM with A2780 [2]. Regarding `CN(C)C(=O)N1Cc2cc(I)ccc2C(c2cccc(O)c2)C1` (stereo unspecified), the IC50 in assay [1] came to 317 nM; with A2780 [2], 363 nM. For the molecule `Cc1ccc2c(c1C)CN(C(=O)c1ccccc1)CC2c1ccccc1` (stereo unspecified), the 50% inhibitory concentration (IC50) in assay [1] was 16400 nM; with A2780 [2] it was 7770 nM. Regarding `COC(=O)Nc1nc2cc(C(=O)c3cccs3)ccc2[nH]1` [NOCODAZOLE], the Activity in the assay on A2780 [3] was 12%; in the assay on A2780 [4] it was 15.7%; in the assay with A2780 [5] it was 62.1%; with A2780 [6] it was 23.7%.

In the case of `CCN1Cc2c(ccc(C)c2C)C(c2ccccc2)C1` (stereo unspecified), the IC50 in assay [1] is 25200 nM; in the assay with A2780 [2], 5300 nM. Turning to `Cc1ccc2c(c1C)CN(C(=O)N1CCCCC1)CC2c1ccccc1` (stereo unspecified), the IC50 stood at 12800 nM in assay [1] and 2830 nM in the assay on A2780 [2].

In the case of `COc1ccc2c(c1OC)CN(C(=O)N(C)C)CC2c1cccc(O)c1` (stereo unspecified), the figures for the IC50 (in assay [1]; in the assay on A2780 [2]) were 12800 nM and 2920 nM, respectively. As for `Cc1ccc2c(c1C)CN(C(C)C)CC2c1ccccc1` (stereo unspecified), the values for the IC50 (in assay [1]; in the assay on A2780 [2]) were 11000 nM and 6280 nM, respectively. For `CN(C)C(=O)N1Cc2c(Cl)cccc2C(c2cccc(O)c2)C1` (stereo unspecified), the IC50 in assay [1] was > 25000 nM. `CN(C)C(=O)N1Cc2c(ccc(Cl)c2Cl)C(c2cccc(O)c2)C1` (stereo unspecified): the results for the half-maximal inhibitory concentration (IC50) (in assay [1]; in the assay with A2780 [2]) were 1270 nM and 3440 nM, respectively. On to `Cc1ccc2c(c1)CN(C(=O)N(C)C)CC2c1cccc(O)c1` (stereo unspecified), for which the IC50 in assay [1] turned out to be 595 nM; with A2780 [2], 851 nM. Turning to `Cc1ccc2c(c1C)CN(CCc1ccccc1)CC2c1ccccc1` (stereo unspecified), the concentration for half-maximal inhibition (IC50) in assay [1] was > 25000 nM.

Regarding `CCc1cccc2c1CN(C(=O)N(C)C)CC2c1cccc(O)c1` (stereo unspecified), the values for the IC50 (in assay [1]; in the assay on A2780 [2]) were 344 nM and 186 nM, respectively. `Cc1ccc2c(c1C)CN(S(C)(=O)=O)CC2c1ccccc1` (stereo unspecified): the IC50 in assay [1] was > 25000 nM. For the molecule `Cc1ccc2c(c1C)CN(CCn1cccc1)CC2c1ccccc1` (stereo unspecified), the IC50 in assay [1] is > 25000 nM. Turning to `CN(C)C(=O)N1Cc2c(ccc3c2OCC3)C(c2cccc(O)c2)C1` (stereo unspecified), the half-maximal inhibitory concentration (IC50) in assay [1] came to 639 nM; with A2780 [2], 235 nM.

These data come from ChEMBL document CHEMBL1146117, “Inhibitors of human mitotic kinesin Eg5: characterization of the 4-phenyl-tetrahydroisoquinoline lead series” (Bioorg Med Chem Lett, 2006).
